# Measurements taken from PubChem BioAssay AID623932 (Vanderbilt High Throughput Screening Facility, 2012).
# Active and inactive are the calls of the source.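 The calls were made as follows: active = at one tested dose, specific binding or response inhibited over 50%; inactive = the rest.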
# Test: broad binding selectivity at GPCRs, channels, transporters – biochemical, Ricerca panel, selectivity assay, profiling panel (AID 623932)
# Conditions: Ricerca radioligand binding panel, % inhibition, at 10 µM, stronger effect = higher value
# Outline: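 System – panel of radioligand binding assays across multiple targets · Benchmarks – reference standards in each assay · Read-out basis – % loss of selective radioligand binding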
smiles,measurement,setting,value
Cc1cc(NC(=O)Nc2ccc(F)c(F)c2)n(-c2ccccc2)n1,inhibition,NMDA binding inhibition,21%
same,inhibition,,60% (inactive)
same,inhibition,measured here: 5-HT2B binding inhibition,46%
same,inhibition,measured here: DAT binding inhibition,12%
same,inhibition,measured here: GABA-A flunitrazepam binding inhibition,24%
same,inhibition,measured here: GABA-A muscimol binding inhibition,49%
same,inhibition,measured here: NET binding inhibition,15%
same,inhibition,measured here: NPY Y1 binding inhibition,24%
same,inhibition,measured here: P2X binding inhibition,16%
same,inhibition,measured here: dopamine D2S binding inhibition,16%
same,inhibition,measured here: hERG binding inhibition,10%
same,inhibition,measured here: imidazoline I2 binding inhibition,20%
same,inhibition,measured here: mu opioid binding inhibition,21%
